Screening results deposited in PubChem BioAssay by several laboratories.
B2AR ag: agonists of human beta-2 adrenergic receptor inducing internalization. P07550. Am2.2-beta2AR cells, FAP receptor internalization, flow cytometry. response, % (no concentration beside the values). hit rate 0.43% among 340,000. AID 504454;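 active = response above a set limit, near 3 SD of response in nonfluorescent compounds, cut at about 42% in these data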
MC4R antagonist: antagonists of human melanocortin 4 receptor (MC4R) | MC4R-expressing cells, MTII-stimulated cAMP, LANCE TR-FRET | hit rate 0.48% among 360,000 | inhibition, % at 6.5 µM | P32245;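 active = inhibition above its plate's cutoff, the mean of tested wells on that plate plus 3 SD, cut at about 29% in these data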
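Material: U2OS-MC4R stable cell line | Reagent: Melanotan II challenge after compound preincubation | Doses: One concentration, 6.5 µM nominal | Incubation: 30-min compound preincubation, 1-h Melanotan II challenge, 1-h detection, room temperature | Signal: TR-FRET cAMP assay | Replicates: One well per compound, no replicates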
TAAR1 ag: human TAAR1 agonism; CHO RD-HGA16 TAAR1, Fluo-8 calcium fluorescence; vehicle wells 0%, saturating PEA agonist 100%; Q96RJ0; activation, % at 3 µM; hit rate 0.99% among 360,000;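 active = activation above the mean activation of all test compounds in the run plus 3 SD, cut at about 38% in these data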
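System: CHO-derived RD-HGA16 cells with stable Gα16 and human TAAR1 / Times: 17-24 h plating, Fluo-8 75 min 37 °C, 30 min RT / Technique: calcium-sensitive Fluo-8 signal, excitation 470-495, emission 515-575 nm / Measure: % activation relative to PEA EC100 response / Benchmarks: DMSO and PEA EC100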
m5-HT2A agonist: mouse HTR2A agonism via beta-arrestin recruitment; AID 624169; hit rate 0.66% among 360,000; CHO-K1 mHTR2A beta-arrestin complementation, luminescence; percent of 30 µM serotonin response; activation, % at 7.6 µM; P35363;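 active = activation above a run cutoff, the mean activation of all tested compounds plus 3 SD, cut at about 14% in these data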
Target sequence (P35363 whole entry, looked up): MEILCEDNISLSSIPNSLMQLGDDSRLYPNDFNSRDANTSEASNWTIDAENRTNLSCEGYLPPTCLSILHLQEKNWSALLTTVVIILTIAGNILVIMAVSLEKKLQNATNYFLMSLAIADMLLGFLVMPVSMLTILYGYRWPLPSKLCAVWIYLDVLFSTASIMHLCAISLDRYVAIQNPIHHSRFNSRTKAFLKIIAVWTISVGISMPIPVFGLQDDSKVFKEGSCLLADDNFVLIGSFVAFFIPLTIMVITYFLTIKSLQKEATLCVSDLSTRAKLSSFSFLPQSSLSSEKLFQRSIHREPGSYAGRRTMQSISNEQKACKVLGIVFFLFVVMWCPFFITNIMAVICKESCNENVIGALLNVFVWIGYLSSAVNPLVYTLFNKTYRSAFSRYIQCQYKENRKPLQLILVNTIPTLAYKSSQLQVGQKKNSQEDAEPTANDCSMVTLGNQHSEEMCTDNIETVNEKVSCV
TAAR1 antag: human TAAR1 antagonism; Q96RJ0; CHO RD-HGA16 TAAR1, Fluo-8 calcium fluorescence, antagonist; inhibition, % at 3 µM; hit rate 1.5% among 360,000;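 active = inhibition above a per-plate cutoff, the mean inhibition of test compounds on that plate plus 3 SD, cut at about 49% in these data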
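Test system: CHO RD-HGA16 cells bearing hTAAR1 | Reagent: β-PEA, EC80 | Compound dosing: 3 µM, single point | Schedule: Dye loading 75 min at 37 °C, then 30 min room temperature | Signal: Calcium fluorescence with Fluo-8 | Evaluation: Percent inhibition of PEA-evoked calcium signal, max/basal emission ratio | Control set: DMSO-only wells and EC80 β-PEA-stimulated wells | Repeats: Singlicate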
MC4R ag barr: activates human MC4R beta-arrestin recruitment; hit rate 0.98% among 360,000; U2OS MC4R beta-arrestin complementation, luminescence; percent of melanotan II response, DMSO zero; activation, % at 8.9 µM;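 active = activation above a per-plate cutoff, the mean activation of sample wells on that plate plus 3 SD, cut at about 8% in these data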
cAMP nonselect: counter-screen for MC4R antagonists: nonselective cAMP signaling inhibitors | inhibition, % at 6.5 µM | AID 602193 | hit rate 26% among 1,600 | parental U2OS, forskolin cAMP, LANCE TR-FRET | shares compounds with MC4R antagonist;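 active = mean inhibition over triplicates above the low-control well mean plus 3 SD, set per campaign, cut at about 13% in these data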;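 also: signal is single emission at 671 nm which falls as cellular cAMP rises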
MC4R cAMP antag: human MC4R cAMP antagonism confirmation | shares compounds with MC4R antagonist | hit rate 27% among 1,600 | MC4R-expressing cells, MTII-stimulated cAMP, TR-FRET | inhibition, % at 6.5 µM; in the data active = inhibition above about 29%
Of the large screens only hits and unclear results are named; the others gave an inactive call (follow-up assays come after a bar, where shown). Rows were chosen to be rich in hits. Some 4.3% of all compounds tested hit in one or more screens of this group.

COCCN(CC(=O)NC1CCCCC1)C(=O)/C=C/C(=O)c1ccc(OC)cc1O	B2AR ag 90.6, MC4R antagonist 41.1 | cAMP nonselect inactive | MC4R cAMP antag inactive
Cc1cc(Br)c2nc3c(c(C(=O)O)c2c1)CCCCC3	MC4R antagonist active | cAMP nonselect active
CCOC(=O)c1cc(-c2ccc(F)cc2)n(CC(=O)NC(C)CC)c1C (centres undefined)	none
Cc1cccnc1N=O	none (no result: B2AR ag, MC4R antagonist, m5-HT2A agonist, MC4R ag barr)
CCOCC(=O)Nc1ccccc1C(=O)O	MC4R antagonist 30 | cAMP nonselect inactive | MC4R cAMP antag inactive
Cc1cc(C(=O)NC2CCCN(Cc3ccc(Cl)cc3)C2)c(C)o1 (centres undefined)	none
CC(=NNC(=O)c1ccncc1)c1cccc(Cl)c1	none
COc1ccc(-c2cc(C(=O)Nc3ccc(Br)cc3)no2)cc1	MC4R antagonist 29 | cAMP nonselect inactive | MC4R cAMP antag inactive
COc1ccc(C(=O)Nc2ccc(N3CCCC3)cc2)cc1Br	none
NS(=O)(=O)c1ccc(N2N=C(c3ccccc3)CC2c2ccc(Br)cc2)cc1 (centres undefined)	MC4R antagonist 37 (no result: B2AR ag) | cAMP nonselect inactive | MC4R cAMP antag inactive
COc1ccc(-c2nc(CS(=O)CC(=O)NCc3ccc(Cl)cc3)c(C)o2)cc1OC (centres undefined)	none
Cc1ccc2[nH]c(O)c(N=NC(=O)c3ccc(NS(=O)(=O)c4cccs4)cc3)c2c1	MC4R antagonist 34 | cAMP nonselect inactive | MC4R cAMP antag inactive
COc1cc(OC)cc(OC(=O)C2CCN(C(=O)c3ccc(Cl)cc3)CC2)c1	MC4R antagonist 29 | cAMP nonselect inactive | MC4R cAMP antag inactive
CC(=O)c1sc(-c2ccccc2)cc1NS(=O)(=O)c1ccc(C)cc1	MC4R antagonist 35.5 | cAMP nonselect 32.4 | MC4R cAMP antag 56.9
CCOC(=O)c1ccc(N=c2sc(C(=O)OC)cc(=O)n2Cc2ccco2)cc1	MC4R antagonist 32 | cAMP nonselect inactive | MC4R cAMP antag 36
CCc1ccc(C(=O)C(C)OC(=O)c2nn(C)c(=O)c3ccccc23)cc1 (centres undefined)	none
NNC(=O)CNC(=O)CNS(=O)(=O)c1ccccc1	MC4R antagonist 29 | cAMP nonselect inactive | MC4R cAMP antag inactive
C#CC(=O)N(c1cc(OC)ccc1OC)C(C(=O)NC1CCCC1)c1cccs1 (centres undefined)	MC4R antagonist 33, MC4R ag barr 16 (no result: TAAR1 ag, TAAR1 antag) | cAMP nonselect inactive | MC4R cAMP antag inactive
Cc1ccnc(NC(=O)CCC(=O)N(CC(=O)NCc2ccc(F)cc2)Cc2ccccc2)c1	none (no result: TAAR1 ag, TAAR1 antag)
CC(=O)Nc1cccc(-c2csc(C(O)c3ccc(F)cc3)n2)c1 (centres undefined)	none (no result: B2AR ag)
Cc1ccc(-c2nn(-c3ccccc3)cc2C(=O)Nc2ccc(C(=O)O)cc2)cc1	MC4R antagonist 33 | cAMP nonselect inactive | MC4R cAMP antag inactive
CN1C(=O)CC(C(=O)Nc2ccccc2F)SC1=Nc1ccc2c(c1)OCO2 (centres undefined)	MC4R antagonist 33 | cAMP nonselect inactive | MC4R cAMP antag inactive
Cc1ccc(NC(=O)CSc2nnc3c(n2)[nH]c2ccccc23)cc1	none
COc1ccc(CCNC(=O)CC2(CC3=NS(=O)(=O)c4ccccc4N3)CCCC2)cc1OC	none
COc1ccc(Cn2cc(CN3[C@@H](c4ccccc4)COc4cc(Br)ccc4S3(=O)=O)nn2)cc1	none (no result: B2AR ag, MC4R antagonist, m5-HT2A agonist, MC4R ag barr)
CCOC(=O)c1c(NC(=O)C(C)OC(=O)C2=COCCO2)sc2c1CCCC2 (centres undefined)	MC4R antagonist 36 (no result: TAAR1 ag, TAAR1 antag) | cAMP nonselect inactive | MC4R cAMP antag inactive
O=C(O)c1cccc(-c2csc(C(O)c3cccc(Cl)c3)n2)c1 (centres undefined)	none (no result: B2AR ag)
Cc1cc(C)nc(NS(=O)(=O)c2ccc(NC(=O)Cc3ccccc3)cc2)n1	MC4R antagonist 35 | cAMP nonselect inactive | MC4R cAMP antag inactive
Cc1ccccc1CN1CCC(Oc2ccc(C(=O)N3CCCC3)cc2)CC1	MC4R antagonist 29 | cAMP nonselect inactive | MC4R cAMP antag inactive
C/C(=N\NC(=O)c1ccccc1Cl)c1ccccn1	MC4R antagonist 29 | cAMP nonselect 29 | MC4R cAMP antag inactive
CCOc1ccccc1NC(=O)C(OC(=O)c1ccc(NC(=O)CC#N)cc1)c1ccccc1 (centres undefined)	none
O=C1c2ccccc2C(=O)N1CCCCSc1nc2ccccc2c(=O)n1CCCN1CCOCC1	none
O=C1NC(=O)C2C3C=CC(C12)C1C(=O)NC(=O)C31 (centres undefined)	none (no result: B2AR ag, MC4R antagonist, m5-HT2A agonist, MC4R ag barr)
O=C(Nc1nc2c(Br)cc(Br)cc2c(=O)s1)C1CCC1	none
N#Cc1ccccc1NC(=O)CSc1nnc(-c2ccncc2)o1	MC4R antagonist 30 | cAMP nonselect inactive | MC4R cAMP antag inactive
O=C(CSc1ccc([N+](=O)[O-])cn1)Nc1ccccc1N1CCOCC1	none
Cc1ccnn1CCC(=O)N1CCCC(CCC(=O)NCc2ccccc2F)C1 (centres undefined)	MC4R antagonist 29 | cAMP nonselect inactive | MC4R cAMP antag inactive
COC(=O)CSc1nnc(-c2ccc(S(=O)(=O)N3CCC(C)CC3)cc2)o1	none
CCn1c(C(=O)O)c(CC(=O)Nc2ccc(Br)cc2C)c2ccccc21	MC4R antagonist 29 | cAMP nonselect inactive | MC4R cAMP antag inactive
COc1cccc(C(=O)Nc2cc(C)nn2-c2ccccc2)c1OC	none
CCOC(=O)CSc1nnc(-c2ccc(NS(=O)(=O)c3ccc(C)cc3)cc2)o1	MC4R antagonist 38 | cAMP nonselect inactive | MC4R cAMP antag inactive
Cc1cccc(-n2ncc3c2CCCC3NC(=O)CCN2CCCCO2)c1C (centres undefined)	none
CC1=NNC(=O)/C1=C\c1cn(-c2ccccc2)nc1-c1ccccc1	B2AR ag 82, MC4R antagonist 51, TAAR1 antag 61 | cAMP nonselect 26 | MC4R cAMP antag 57
CCOC(=O)c1c(NC(=O)CSc2nc3cc(Cl)ccc3c(=O)n2Cc2ccco2)sc(C(=O)N(C)C)c1C	MC4R antagonist 31 | cAMP nonselect inactive | MC4R cAMP antag inactive
O=c1c2ccccc2nnn1-c1ccccc1[N+](=O)[O-]	none (no result: B2AR ag)
